Sampled rows, rich in hits. Any-hit rate of the full collection: about 2.8%.
JMJD2C inh = inhibitors of GASC-1 histone demethylase, primary screen, biochemical, fluorescence, DELFIA europium. Lysine-specific demethylase 4C (Homo sapiens), Q9H3R0. GST-JMJD2C(1-420) H3K9me3 demethylation. inhibition, % at 2.35 µM. 0.069% of 330,000 active. AID 2099, 2009;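 active = more than half of a compound's replicate wells show inhibition beyond 50%, single wells judged on their own value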;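 also: signal counts dimethyl H3K9 product captured on neutravidin plate; 0% = median of DMSO wells and 100% = 0.3 times that DMSO median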
NR3A LBD binder = binders of NR3A ligand-binding domain, primary screen, biophysical, differential scanning fluorimetry, uHTS | Glutamate receptor ionotropic, NMDA 3A (GRIN3A) ligand-binding domain | NR3A LBD differential scanning fluorimetry, Tm shift; 0% = protein alone, 100% = glycine-bound protein | Tm shift relative to glycine control, % at 25 µM | 2.5% of 340,000 active | AID 1259313, 2017;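 active = melting temperature shift of at least 10% of the positive control shift, at one fixed dose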
Rtt109 HAT inh = inhibitors of C. albicans Rtt109/Vps75 HAT, primary screen, biochemical, ThioGlo CoA-SH fluorescence, plate reader; inhibition, % at 34.9 µM; purified Rtt109/Vps75, 4 h; Histone acetyltransferase RTT109 (Candida albicans (strain SC5314 / ATCC MYA-2876)), …; 0.16% of 330,000 active;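 active = inhibition of at least 50% in every replicate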
Target sequence (Q5AAJ8 whole entry, looked up): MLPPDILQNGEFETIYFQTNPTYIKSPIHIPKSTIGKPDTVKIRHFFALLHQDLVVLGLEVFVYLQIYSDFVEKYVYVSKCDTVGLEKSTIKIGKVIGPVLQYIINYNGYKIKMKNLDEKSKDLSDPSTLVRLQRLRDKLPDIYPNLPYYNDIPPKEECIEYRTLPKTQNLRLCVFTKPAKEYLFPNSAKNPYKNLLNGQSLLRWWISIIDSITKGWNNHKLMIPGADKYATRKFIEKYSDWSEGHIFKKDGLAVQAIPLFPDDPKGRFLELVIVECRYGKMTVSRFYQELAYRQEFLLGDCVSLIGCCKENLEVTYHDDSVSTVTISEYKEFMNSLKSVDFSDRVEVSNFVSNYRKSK
T cell modulator = modulators of CD8 T cell-vesicle binding, primary screen, mouse 2C CD8+ T cells, flow cytometry; 2C CD8+ T cell-vesicle binding; hits give low values; response (vesicle binding), % at 7 µM; 0.068% of 330,000 active; AID 2052, 2009;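 active = response, share of CD8 T cells binding vesicles, and their 90th percentile fluorescence all below set limits, cut at about 80% in these data, passing the limit was not always enough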;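 also: values below 100% mean blocked vesicle binding to the CD8+ T cells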
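Assay system – 2C mouse CD8+ T cells · Also added – QL9-loaded Drosophila micro-vesicles · Timing – Cell–vesicle co-incubation 1.5 h at 37 °C, staining 20 min on ice · Signal – flow cytometry of vesicle-bound cells · Measure – percent CD8+ FL2 mean versus row control · Controls – Peptide-free naked vesicles (low) and QL9 vesicles with 0.7% DMSO vehicle (high)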
An asterisk follows results filed as active; i = inactive; / = no result given.

SMILES | JMJD2C inh | NR3A LBD binder | Rtt109 HAT inh | T cell modulator
Cc1cccc2cc3c(N)c(C#N)sc3nc12 | -3 | 36* | 1 | 836
CC1(c2ccc3ccccc3c2)NC(=O)N(CC(=O)NCC(C)(C)N2CCOCC2)C1=O (stereo not given) | -8 | 17* | 5 | 161
CN(N=O)c1ccc(CC2CCc3ccccc32)cc1 (stereo not given) | / | 15* | 5 | /
CC(=O)c1ccc(NC(=O)c2ccc(C)c(S(=O)(=O)N3CCOCC3)c2)cc1 | 4 | 0 | -2 | 302
CN(CC(=O)NC(=O)NCc1ccccc1)CC(=O)Nc1ccc(Cl)c(Cl)c1 | 11 | 1 | -2 | 321
O=C(Nc1ccc(S(=O)(=O)N2CCOCC2)cc1)c1ccc([N+](=O)[O-])s1 | -8 | 29* | 13 | 506
CSc1nsc(SCC(=O)N2CCN(c3ccccc3)CC2)n1 | -6 | 11* | 7 | 269
O=C(/C=C/c1ccccc1)Nc1cccnc1 | -8 | 30* | 5 | 410
COc1ccccc1OCCNC(=O)C(CCSC)NS(=O)(=O)c1ccccc1F (stereo not given) | 8 | 0 | 8 | 265
CCc1csc(CNC(=O)C2CCC(=O)N(Cc3cccc(F)c3)C2)n1 (stereo not given) | 17 | 13* | 5 | 331
COc1ccc(NC(=O)Nc2ccc(F)c(F)c2)c(OC)c1 | -9 | 22* | 18 | 283
O=C(Nc1ccc(C(=O)N2CCC(N3CCCC3)CC2)cc1)c1ccc(Br)o1 | / | 1 | 5 | 295
COc1ccc(C)cc1NC(=O)C1CCCN(S(=O)(=O)c2ccc3[nH]c(=O)ccc3c2)C1 (stereo not given) | 11 | 15* | -2 | 400
O=C(Nc1ccc(Cl)c(Cl)c1)Nc1ccccc1O | -8 | 466* | 7 | 105
CN(C)S(=O)(=O)c1cc(C(=O)NCC2CCCO2)c(Cl)cc1Cl (stereo not given) | -1 | 18* | 1 | 497
O=C(Nc1ccc(S(=O)(=O)NC2=NCCCCC2)cc1)c1ccc(Cl)cc1Cl | 12 | -1 | -1 | 443
O=C(N/N=C/c1ccco1)c1cccc(S(=O)(=O)Nc2ccccc2Cl)c1 | 5 | -2 | 5 | 202
COc1ccc(COC(=O)c2ccc(C)c(S(=O)(=O)N3CCOCC3)c2)cc1F | 5 | 1 | 5 | 247
COc1ccc(C(=O)Nc2ccc3c(c2)Cc2ccccc2-3)cc1 | 10 | 17* | -8 | 414
O=S(=O)(NN1CCOCC1)c1ccc(Br)cc1 | -3 | 3 | 53* | 140
CCOC(=O)c1c(-c2ccccc2)csc1NC(=O)/C(C#N)=C/c1ccc(OC)c(OC)c1 | 7 | -1 | -12 | 348
COc1ccccc1NS(=O)(=O)c1cc([N+](=O)[O-])ccc1N/N=C/c1sc(N2CCOCC2)nc1-c1ccccc1 | -1 | 6 | 4 | 428
Cc1ccc(NC(=O)COc2ccccc2C(=O)Nc2ccccc2)cc1Cl | 14 | -17 | 20 | 161
COc1ccc(CN2CCCCC2C)c(C)c1C (stereo not given) | 50* | 0 | 0 | 375
Nc1ccc(-c2nc3ccccc3[nH]2)cc1 | -17 | -5 | -1 | 367
SMILES | JMJD2C inh | NR3A LBD binder | Rtt109 HAT inh | T cell modulator
Cc1c(CCNC=O)cc(C)c2c3c(oc12)CCCC3 | / | 0 | 1 | /
O=C(Nc1ccc(Br)cc1)c1cccc(N2C(=O)CCC2=O)c1 | 2 | 14* | -2 | 246
CC1CCc2c(sc(NC(=O)COC(=O)c3ccc(NC(=O)CC#N)cc3)c2C#N)C1 (stereo not given) | -4 | 26* | -5 | 295
CN(C)c1ccc(/C=N/NC(=O)c2nnn(-c3nonc3N)c2COc2ccc(F)cc2)cc1 | 1 | 11* | -6 | 363
Cc1ccc(NC(=O)CSc2nc(N)cc(=O)[nH]2)cc1S(=O)(=O)N1CCCCC1 | 8 | -4 | -6 | 335
O=C(NCCc1c[nH]c2ccccc12)c1ccc(-n2cnnn2)cc1 | -13 | 13* | 12 | 268
Cc1ccc2oc(-c3ccc(NC(=O)c4cccnc4)cc3)nc2c1 | 4 | 35* | 1 | 284
Cc1ccc(NC(=O)Cc2nc(CCl)cs2)cc1 | -2 | -3 | -6 | 234
O=C(NCc1nc(-c2ccc(C(F)(F)F)cc2)no1)Nc1ccc(OC(F)(F)F)cc1 | -12 | 36* | 2 | 169
C#CCOCCOCCOCCNc1nc(N2CCN(C(=O)[C@H](CCCN=C(N)N)n3cc(C(N)[C@H](C)CC)nn3)CC2)nc(N2CCN(C(=O)[C@H](CC(N)=O)n3cc(C(N)[C@@H](C)CC)nn3)CC2)n1 (stereo not given in full) | 39 | 4 | -1 | 216
COc1ccc(NS(=O)(=O)c2cc([N+](=O)[O-])ccc2NN=Cc2ccccc2OCC(=O)O)cc1 | 4 | 40* | 34 | 254
COc1ccc(C(=O)/C=C/Nc2ccc(S(N)(=O)=O)cc2)cc1OC | -5 | 0 | -5 | 102
CC1CC(C)(C)NC(=S)N1CCCC(=O)Nc1ccc(Br)cc1 (stereo not given) | -7 | -1 | 1 | 850
COc1ccccc1N1CCN(C(=O)c2ccc3ncsc3c2)CC1 | / | 2 | -3 | /
COc1ccc(S(=O)(=O)Nc2ccc3c(c2)C(=O)N([C@H](C)CO)C[C@H](C)[C@@H](CN(C)S(=O)(=O)c2cccs2)O3)cc1 | 25 | -2 | 11 | 380
Cc1ccccc1/C=C/C(=O)NCC(=O)N1CCC(N(C)C2CCCCC2C)CC1 (stereo not given) | 5 | -1 | 60* | 111
Cc1nnsc1SCCNC(=O)Nc1ccc(Cl)cc1 | -11 | 28* | 7 | 245
CCN(CC)c1ccc(C=Nc2ccc(C)cc2)c(O)c1 | -2 | 13* | -18 | 110
Cc1ccc(-c2nc3sc(C(N)=O)c(N)c3c3c2CCCC3)cc1 | -7 | -18 | 6 | 383
Cc1cc(NC(=O)NC(=O)c2ccccc2NC(=O)CN)ccc1Oc1ncc(Br)cn1 | / | 0 | -6 | /
CCOC(=O)c1nnn(-c2nonc2-n2cccc2)c1CN1CCCCC1 | 4 | 18* | 2 | 383
O=C(Nc1ccc(NC(=O)c2ccc([N+](=O)[O-])o2)cc1Cl)c1ccco1 | 0 | 22* | -11 | 381
CCCN1CCc2c(sc(NC(=O)CCS(=O)(=O)c3ccccc3)c2C(N)=O)C1 | -25 | 2 | -17 | 333
CC1CC(C)(C)CC2(C1)NC(=O)N(CC(=O)OCC(=O)Nc1cc(S(=O)(=O)N3CCCCC3)ccc1Cl)C2=O (stereo not given) | / | 2 | -12 | /

Screens deposited in PubChem by several laboratories.
